ChEMBL document CHEMBL4261487, “Small structural changes of the imidazopyridine diacylglycerol acyltransferase 2 (DGAT2) inhibitors produce an improved safety profile” (Medchemcomm, 2017)

Columns and labels:
Rattus norvegicus [1] = experiment: Unbound AUC in Wistar Han IGS rat at 300 mg/kg, po qd administered for 1 month; format: ADME, organism-based; conditions: in vivo
In short: (§1)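 Wistar Han rats were dosed orally once daily for 14 days (exploratory, 5/sex/dose) or 1 month (toxicity, 10/sex/dose). Toxicokinetic satellite animals (3–4/sex/dose) were used, and steady-state systemic exposure is given as the mean of male and female values combined.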

Rattus norvegicus [2] = experiment: In vivo inhibition of DGAT2 in Wistar Han IGS rat assessed as coverage of in vitro IC50 for rat DGAT2 at 10 mg/kg, po qd administered for 14 days; format: functional; set-up: scale not given: the % may be the effect or the level left
In short: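 Wistar Han rats, once-daily oral dosing for 14 days (exploratory, 5/sex/dose) or 1 month (10/sex/dose); toxicokinetics in 3–4/sex/dose with sexes combined; coverage is the average % above rat DGAT2 IC50 at steady state over the 24 h dosing interval.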

Canis familiaris [3] = experiment: Unbound AUC in beagle dog at 300 mg/kg, po qd administered for 14 days; format: ADME, organism-based, Canis lupus familiaris; conditions: in vivo, 336 h
In short: (§2)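 Beagle dogs were dosed orally once daily in a 14-day exploratory study or 1-month toxicity studies. Steady-state systemic exposure over the 24 h dosing interval is reported as the mean of male and female values combined.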

Canis familiaris [4] = experiment: Unbound AUC in beagle dog at 2 mg/kg, po qd administered for 1 month; format: ADME, organism-based, Canis lupus familiaris; conditions: in vivo; in short: as §2
Canis familiaris [5] = experiment: Unbound Cmax in telemetered beagle dog at 75 mg/kg administered via oral gavage measured over 24 hrs; format: ADME, organism-based, Canis lupus familiaris; conditions: in vivo
In short: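 Telemetered Beagle dogs given oral doses, with blood pressure and heart rate monitored after dosing alongside plasma exposure.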

Canis familiaris [6] = experiment: Unbound Cmax in beagle dog at 2 mg/kg, po qd administered for 1 month; format: ADME, organism-based, Canis lupus familiaris; conditions: in vivo; in short: as §2
Canis familiaris [7] = experiment: Toxicity in telemetered beagle dog assessed as emesis at 20 mg/kg, iv administered as single bolus dose over 2 mins; format: organism-based, Canis lupus familiaris; conditions: in vivo
Canis familiaris [8] = experiment: Toxicity in telemetered beagle dog assessed as increase in systolic blood pressure at 20 mg/kg, iv administered as single bolus dose over 2 mins; format: organism-based, Canis lupus familiaris; conditions: in vivo
Rattus norvegicus [9] = experiment: Unbound AUC in Wistar Han IGS rat at 500 mg/kg, po qd administered for 14 days; format: ADME, organism-based; conditions: in vivo, 336 h; in short: as §1
Canis familiaris [10] = experiment: Unbound Cmax in beagle dog at 50 mg/kg, po qd administered for 1 month; format: ADME, organism-based, Canis lupus familiaris; conditions: in vivo
In short: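 Beagle dogs were given the compound orally once daily for 1 month in a toxicity study, with 2 dogs per sex per dose group. Plasma exposure was measured at steady state across the 24 h dosing interval.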

Canis familiaris [11] = experiment: Toxicity in telemetered beagle dog assessed as increase in diastolic pressure at 75 mg/kg administered via oral gavage measured over 24 hrs; format: organism-based, Canis lupus familiaris; conditions: in vivo
Canis familiaris [12] = experiment: Unbound AUC in beagle dog at 75 mg/kg, po qd administered for 14 days; format: ADME, organism-based, Canis lupus familiaris; conditions: in vivo, 336 h; in short: as §2
Canis familiaris [13] = experiment: Toxicity in beagle dog assessed as decrease in body weight at 150 mg/kg, po qd administered for 10 days; format: organism-based, Canis lupus familiaris; conditions: in vivo, 240 h
Canis familiaris [14] = experiment: Toxicity in telemetered beagle dog assessed as increase in heart rate at 10 mg/kg administered via oral gavage measured over 24 hrs; format: organism-based, Canis lupus familiaris; conditions: in vivo
Rattus norvegicus [15] = experiment: Unbound Cmax in Wistar Han IGS rat at 60 mg/kg, po qd administered for 1 month; format: ADME, organism-based; conditions: in vivo; in short: as §1
Canis familiaris [16] = experiment: Toxicity in telemetered beagle dog assessed as foamy salivation at 20 mg/kg, iv administered as single bolus dose over 2 mins; format: organism-based, Canis lupus familiaris; conditions: in vivo
Canis familiaris [17] = experiment: Unbound AUC in beagle dog at 100 to 150 mg/kg, po qd administered for 1 month; format: ADME, organism-based, Canis lupus familiaris; conditions: in vivo; in short: as §2
Canis familiaris [18] = experiment: Toxicity in po dosed telemetered beagle dog assessed as increase in heart rate measured over 24 hrs; format: organism-based, Canis lupus familiaris; conditions: in vivo
Rattus norvegicus [19] = experiment: Unbound Cmax in Wistar Han IGS rat at 10 mg/kg, po qd administered for 14 days; format: ADME, organism-based; conditions: in vivo, 336 h; in short: as §1
Rattus norvegicus [20] = experiment: Toxicity in Wistar Han IGS rat at 100 mg/kg, po qd administered for 14 days; format: organism-based; conditions: in vivo, 336 h
In short: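 Wistar Han rats, daily oral dosing for 14 days (5/sex/dose) or 1 month (10/sex/dose); microscopic findings reported as incidence by sex, plus organ weights.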

Canis familiaris [21] = experiment: In vivo inhibition of DGAT2 in beagle dog assessed as coverage of in vitro IC50 for dog DGAT2 at 5 mg/kg, po qd administered for 1 month; format: functional, Canis lupus familiaris; set-up: scale not given: the % may be the effect or the level left
In short: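 Beagle dogs, once-daily oral dosing for 14 days or 1 month; systemic exposure with sexes combined; coverage is the average % above dog DGAT2 IC50 at steady state over the 24 h dosing interval.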

[22] = Ratio of Cmax in beagle dog at 30 mg/kg, po qd administered for 1 month to IC50 for in vitro inhibition of dog DGAT2; format: organism-based, Canis lupus familiaris; conditions: in vivo
In short: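 One-month toxicity study in Beagle dogs with N = 2/sex/dose. Plasma exposure at each dose level was referenced to the dog DGAT2 enzymatic IC50, reported as the geometric mean of at least three replicates.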

Canis familiaris [23] = experiment: Unbound AUC in beagle dog at 30 mg/kg, po qd administered for 1 month; format: ADME, organism-based, Canis lupus familiaris; conditions: in vivo; in short: as §2
Canis familiaris [24] = experiment: Toxicity in telemetered beagle dog assessed as increase in systolic pressure at 25 mg/kg administered via oral gavage measured during 4 hrs of post dosing; format: organism-based, Canis lupus familiaris; conditions: in vivo
[25] = Ratio of Cmax in telemetered beagle dog at 25 mg/kg administered via oral gavage measured over 24 hrs to IC50 for in vitro inhibition of dog DGAT2; format: organism-based, Canis lupus familiaris; conditions: in vivo
In short: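 Telemetered Beagle dogs given single oral doses (5, 25 and 50 mg kg–1), with systolic and diastolic blood pressure and heart rate monitored after dosing. Cmax is related to the dog DGAT2 enzymatic IC50, which is the geometric mean of at least three replicates.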

[26] = Oral bioavailability in beagle dog at 5 mg/kg; format: ADME, organism-based, Canis lupus familiaris; conditions: in vivo
[27] = Apparent intrinsic clearance in rat hepatocytes assessed per million cells; format: ADME, cell-based, Hepatocyte
Canis familiaris [28] = experiment: Toxicity in telemetered beagle dog assessed as increase in diastolic pressure at 50 mg/kg administered via oral gavage measured during 4 hrs of post dosing; format: organism-based, Canis lupus familiaris; conditions: in vivo
[29] = Half life in beagle dog at 1 mg/kg, iv; format: ADME, organism-based, Canis lupus familiaris; conditions: in vivo
Canis familiaris [30] = experiment: Toxicity in telemetered beagle dog assessed as increase in systolic pressure at 5 mg/kg administered via oral gavage measured during 4 hrs of post dosing; format: organism-based, Canis lupus familiaris; conditions: in vivo
Canis familiaris [31] = experiment: Toxicity in telemetered beagle dog assessed as increase in heart rate at 50 mg/kg administered via oral gavage measured up to 9 hrs of post dosing; format: organism-based, Canis lupus familiaris; conditions: in vivo

SMILES: CS(=O)(=O)O.O=C([C@@H]1CCCN(c2ccc3nc(C4(n5cc(Cl)cn5)CC4)[nH]c3n2)C1)N1CCCC1
- fAUC (Rattus norvegicus [1]): 62500 ng·h/mL
- Activity (Rattus norvegicus [2]): 75%
- fAUC (Canis familiaris [3]): 78300 ng·h/mL
- fAUC (Canis familiaris [4]): 238 ng·h/mL
- fCmax (Canis familiaris [5]): 7.51 µM
- fCmax (Canis familiaris [6]): 305 nM
- Activity (Canis familiaris [7]): Non-Toxic
- Activity (Canis familiaris [8]): Non-Toxic
- fAUC (Rattus norvegicus [9]): 88300 ng·h/mL
- fCmax (Canis familiaris [10]): 12.7 µM
- Activity (Canis familiaris [11]): 6 mmHg
- fAUC (Canis familiaris [12]): 24800 ng·h/mL
- Activity (Canis familiaris [13]): Toxic
- Activity (Canis familiaris [14]): 4 to 10 bpm
- fCmax (Rattus norvegicus [15]): 5.47 µM
- Activity (Canis familiaris [16]): Non-Toxic
- fAUC (Canis familiaris [17]): 92600 ng·h/mL
- Activity (Canis familiaris [18]): Dose-dependent effect
- fCmax (Rattus norvegicus [19]): 390 nM
- Activity (Rattus norvegicus [20]): Non-Toxic
- Activity (Canis familiaris [21]): 87%

SMILES: C[C@@H](c1nc2ccc(N3CCC[C@@H](C(=O)N4CCCC4)C3)nc2[nH]1)n1cc(Cl)cn1
- Ratio [22]: 92
- fAUC (Canis familiaris [23]): 9530 ng·h/mL
- Activity (Canis familiaris [24]): 6 mmHg
- Ratio [25]: 52
- bioavailability [26]: 75%
- CLH(app) [27]: 12.7 µL/min
- Activity (Canis familiaris [28]): 6 mmHg
- half-life [29]: 3.2 h
- Activity (Canis familiaris [30]): 4 to 6 mmHg
- Activity (Canis familiaris [31]): 15 bpm
